Results taken from ChEMBL document CHEMBL1129496, “3-and 4-substituted 4H-pyrido[4,3-e]-1,2,4-thiadiazine 1,1-dioxides as potassium channel openers: synthesis, pharmacological evaluation, and structure-activity relationships” (1996).
Activity calls are given as the source filed them. No cut-off for these calls is given here.

Key:
Type in all cases: functional
Rattus norvegicus [1] = organism: Rattus norvegicus; experiment: Effective dose concentration by the compound to give 50% relaxation of KCl induced concentration
Outline: (§1)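 Endothelium-denuded transverse aortic rings (3-4 mm) from fed Wistar rats (250-300 g), held at 36 ± 1 °C under 95% O2/5% CO2. After 60 min equilibration they were contracted with 30 mM KCl. At the plateau (1-2 g), drug was added cumulatively until maximal relaxation or 1 mM. Isometric tension was recorded. ED50 was read graphically from each curve. Mean ± sem of 3-12 experiments.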

Rattus norvegicus [2] = organism: Rattus norvegicus; experiment: Residual insulin release from rat pancreatic islets at a concentration of 50 uM
Outline: (§2)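 Rat pancreatic islets in groups of 10 were preincubated 30 min at 37 °C in bicarbonate salt medium with 2.8 mM glucose and 0.5% dialyzed albumin, gassed with 95% O2/5% CO2. They were then incubated 90 min at 37 °C with 16.7 mM glucose plus test drug. Insulin was measured by radioimmunoassay against a rat insulin standard and reported as % residual release.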

Rattus norvegicus [3] = organism: Rattus norvegicus; experiment: Percentage of residual contractile response in isolated rat aorta; +++ indicates that a maximal vasorelaxant activity was observed at 500 uM
Rattus norvegicus [4] = organism: Rattus norvegicus; experiment: Percentage of residual contractile response at 500 uM from isolated rat aorta
Rattus norvegicus [5] = organism: Rattus norvegicus; experiment: Percentage residual insulin release by the compound at 10 uM from rat pancreatic islets; outline: as §2
Rattus norvegicus [6] = organism: Rattus norvegicus; experiment: Effective dose to give 50% relaxation of the KCl induced contraction; outline: as §1
Rattus norvegicus [7] = organism: Rattus norvegicus; experiment: Effective dose to give 50% relaxation of KCl induced concentration; outline: as §1
Rattus norvegicus [8] = organism: Rattus norvegicus; experiment: Percentage residual insulin release by the compound at 1(uM from rat pancreatic islets; conditions: in the assay text read “10(uM” for “1(uM”; outline: as §2
Rattus norvegicus [9] = organism: Rattus norvegicus; experiment: Percentage residual insulin release by the compound at 1 uM from rat pancreatic islets; outline: as §2

SMILES	Residual insulin secretion (Rattus norvegicus [2]) [%]	Residual contractile activity (Rattus norvegicus [3])	Residual contractile activity (Rattus norvegicus [4]) [%]	further results
CC(C)(C)C1=NS(=O)(=O)c2cnccc2N1	81.1	maximal vasorelaxant activity was observed at 500 uM	–	ED50 (Rattus norvegicus [1]): 258 µM
CC1=NS(=O)(=O)c2cnccc2N1N1C2CCCC1CC2	71.9	–	53	–
O=S1(=O)N=C(NC2CCCC2)Nc2ccncc21	31.6	–	60	–
CC1=NS(=O)(=O)c2cnccc2N1C(C)C	68.1	–	86	–
CC1=Nc2ccc(Cl)cc2S(=O)(=O)N1 [DIAZOXIDE]	–	Active	–	Residual insulin secretion (Rattus norvegicus [5]): 70%; ED50 (Rattus norvegicus [6]): 21 µM
CC1=NS(=O)(=O)c2cnccc2N1C1CCCCCCC1	90.6	maximal vasorelaxant activity was observed at 500 uM	–	ED50 (Rattus norvegicus [7]): 248 µM
CC1=NS(=O)(=O)c2cnccc2N1N1CCOCC1	93.5	–	89	–
CN1CCN(C2=NS(=O)(=O)c3cnccc3N2)CC1	90.6	maximal vasorelaxant activity was observed at 500 uM	–	ED50 (Rattus norvegicus [6]): 125 µM
CCCCNC1=NS(=O)(=O)c2cnccc2N1	–	–	74	Residual insulin secretion (Rattus norvegicus [5]): 82%
NC1=NS(=O)(=O)c2cnccc2N1	–	–	77	–
CC1=NS(=O)(=O)c2cnccc2N1C	109	–	94	–
CCCC1=NS(=O)(=O)c2cnccc2N1	85.1	–	77	–
CC1=NS(=O)(=O)c2cc(Cl)ccc2N1C	83.9	–	–	–
O=S1(=O)N=C(NC2CCCCC2)Nc2ccncc21	–	–	40	–
CC(NC1=NS(=O)(=O)c2cnccc2N1C)C(C)(C)C (stereo not given)	88.5	–	74	–
CC1=NS(=O)(=O)c2cnccc2N1	100.4	–	92	–
CCNC1=NS(=O)(=O)c2cnccc2N1	59.2	–	87	–
CC(C)NC1=NS(=O)(=O)c2cnccc2N1C	79.4	–	84	–
O=S1(=O)N=C(C2CCCC2)Nc2ccncc21	99.3	maximal vasorelaxant activity was observed at 500 uM	–	ED50 (Rattus norvegicus [1]): 257 µM

SMILES	Residual insulin secretion (Rattus norvegicus [2]) [%]	Residual contractile activity (Rattus norvegicus [3])	Residual contractile activity (Rattus norvegicus [4]) [%]	further results
CC1=NS(=O)(=O)c2cnccc2N1C1CCCCC1	87.9	–	52	–
CCC(C)NC1=NS(=O)(=O)c2cnccc2N1C (stereo not given)	81	–	61	–
O=S1(=O)N=CNc2ccncc21	99.5	–	94	–
CCCNC1=NS(=O)(=O)c2cnccc2N1	–	–	88	–
CC(C)C(C)NC1=NS(=O)(=O)c2cnccc2N1C (stereo not given)	95.4	–	69	–
CCCCN(C)C1=NS(=O)(=O)c2cnccc2N1	76.1	–	47	–
CCC1=NS(=O)(=O)c2cnccc2N1	90.2	–	74	–
CCC(C)NC1=NS(=O)(=O)c2cnccc2N1 (stereo not given)	9.4	–	34	Residual insulin secretion (Rattus norvegicus [8]): 49%
O=S1(=O)N=C(NN2CCOCC2)Nc2ccncc21	98.8	–	93	–
CC(C)CNC1=NS(=O)(=O)c2cnccc2N1	–	maximal vasorelaxant activity was observed at 500 uM	–	ED50 (Rattus norvegicus [6]): 205 µM
CC(C)C(C)NC1=NS(=O)(=O)c2cc(Cl)ccc2N1 (stereo not given)	11	maximal vasorelaxant activity was observed at 500 uM	–	ED50 (Rattus norvegicus [6]): 32 µM
O=S1(=O)N=C(C(F)(F)F)Nc2ccncc21	90.4	–	96	–
CCC(C)NC1=NS(=O)(=O)c2cc(Cl)ccc2N1 (stereo not given)	5.5	maximal vasorelaxant activity was observed at 500 uM	–	Residual insulin secretion (Rattus norvegicus [5]): 19.9%; ED50 (Rattus norvegicus [6]): 25 µM; Residual insulin secretion (Rattus norvegicus [9]): 85.4%
CC(C)C(C)NC1=NS(=O)(=O)c2cnccc2N1 (stereo not given)	8.6	Active	–	ED50 (Rattus norvegicus [6]): 302 µM
CC(NC1=NS(=O)(=O)c2cc(Cl)ccc2N1)C(C)(C)C (stereo not given)	9.3	maximal vasorelaxant activity was observed at 500 uM	–	Residual insulin secretion (Rattus norvegicus [5]): 46.9%; ED50 (Rattus norvegicus [6]): 10 µM; Residual insulin secretion (Rattus norvegicus [9]): 87.7%
O=S1(=O)NC(C2CCCC2)=Nc2ccc(Cl)cc21	14.1	maximal vasorelaxant activity was observed at 500 uM	–	ED50 (Rattus norvegicus [1]): 2.8 µM
CC(NC1=NS(=O)(=O)c2cnccc2N1)C(C)(C)C (stereo not given)	10.3	maximal vasorelaxant activity was observed at 500 uM	–	Residual insulin secretion (Rattus norvegicus [5]): 41%; ED50 (Rattus norvegicus [6]): 104 µM; Residual insulin secretion (Rattus norvegicus [9]): 70%
CC(C)C1=NS(=O)(=O)c2cnccc2N1	79.7	–	71	–
CC(C)NC1=NS(=O)(=O)c2cnccc2N1	42.6	–	89	–
